# Data published in ChEMBL document CHEMBL2384973, “Pharmacological activity of retinoic acid receptor alpha-selective antagonists in vitro and in vivo” (ACS Med Chem Lett, 2013).
# The source made the active and inactive calls. The rule behind the calls is not given here.
# Assays:
# [1] = Drug uptake in CD1 mouse testes at 39 mg/kg, po; type: ADME, organism-based, Testis; design: dose 39 mg/kg, route oral; conditions: in vivo
# [2] = Drug uptake in CD1 mouse testes at 3 mg/kg, iv; type: ADME, organism-based, Testis; design: dose 3 mg/kg, route intravenous; conditions: in vivo
# Mus musculus [3] = assay: Effect on spermatogenesis in CD1 mouse assessed as sperm release into testicular lumen at 10 mg/kg, iv after 7 days; type: functional, organism-based; design: dose 10 mg/kg
# How it was run: (§1)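 Male mice given 10 mg/kg intravenously daily; testes examined histologically at end of treatment (6 days, n = 2; 7 days, n = 2) for spermatid alignment and sperm release into the lumen; vehicle controls.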
# Caco-2 [4] = assay: Permeability from basolateral to apical side in human Caco2 cells at 10^-5 M at pH 6.5 to 7.4; type: ADME, cell-based; conditions: caco-2, pH 6.5, 10 µM
# How it was run: (§2)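 Caco-2 monolayers with apical/basolateral pH gradient 6.5/7.4, compound at 1.0 × 10–5 M; apparent permeability (cm/s) measured in A→B and B→A directions, with percent recovery reported.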
# Mus musculus [5] = assay: Effect on spermatogenesis in CD1 mouse assessed as disruptive effect on spermatid alignment at 10 mg/kg, iv after 7 days; type: functional, organism-based; design: dose 10 mg/kg; how it was run: as §1
# [6] = Permeability from basolateral to apical side in human Caco2 cellsassessed as drug recovery at 10^-5 M at pH 6.5 to 7.4; type: ADME, cell-based; conditions: Caco-2, pH 6.5, read-out: permeability; how it was run: as §2
# [7] = Metabolic stability in CD1 mouse liver microsomes assessed as parent compound remaining at 10^-6 M after 60 mins; type: ADME, Microsome; conditions: read-out: Stability
# How it was run: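 CD-1 mouse liver microsomes incubated with compound at 1.0 × 10–6 M for 60 min; percent parent compound remaining determined.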
# [8] = Metabolic stability in CD1 mouse intestinal microsomes assessed as parent compound remaining at 10^-6 M after 60 mins; type: ADME, Intestine; conditions: read-out: Stability
# How it was run: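 CD-1 mouse intestinal microsomes incubated with compound at 1.0 × 10–6 M for 60 min; percent parent remaining determined.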
# Plasma [9] = assay: Fraction unbound in CD1 mouse plasma; type: ADME, cell-free
# How it was run: (§3)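 Binding to CD-1 mouse plasma proteins tested at 1.0 × 10–5 M; percent bound and percent recovery reported.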
# Mus musculus [10] = assay: Effect on spermatogenesis in CD1 mouse assessed as disruptive effect on spermatid alignment at 10 mg/kg, iv after 6 days; type: functional, organism-based; design: dose 10 mg/kg; how it was run: as §1
# [11] = Permeability from apical to basolateral side in human Caco2 cells assessed as drug recovery at 10^-5 M at pH 6.5 to 7.4; type: ADME, cell-based; conditions: Caco-2, pH 6.5, read-out: permeability; how it was run: as §2
# Mus musculus [12] = assay: Effect on spermatogenesis in CD1 mouse assessed as sperm release into testicular lumen at 10 mg/kg, iv after 6 days; type: functional, organism-based; design: dose 10 mg/kg; how it was run: as §1
# Plasma [13] = assay: Drug recovery in CD1 mouse plasma 10^-5 M; type: ADME, cell-free; conditions: 10 µM; how it was run: as §3
# Caco-2 [14] = assay: Permeability from apical to basolateral side in human Caco2 cells at 10^-5 M at pH 6.5 to 7.4; type: ADME, cell-based; conditions: caco-2, pH 6.5, 10 µM; how it was run: as §2
# Plasma [15] = assay: Plasma protein binding in CD1 mouse at 10^-5 M; type: ADME, cell-free; conditions: 10 µM; how it was run: as §3
# [16] = Partition coefficient, log D of the compound in n-octanol-PBS at 10^-4 M at pH 7.4; type: physicochemical; conditions: octanol/water, pH 7.4, 100 µM
# How it was run: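 log D determined at pH 7.4 by n-octanol/PBS partitioning, reported as weighted average.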
# [17] = Aqueous solubility of the compound in PBS at pH 7.4; type: physicochemical; conditions: buffer
# How it was run: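 Aqueous solubility determined in PBS buffer, pH 7.4; tested range <1–200 μM.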
# [18] = Chemical stability of the compound by HPLC-MS analysis; type: physicochemical
# Mus musculus [19] = assay: Toxicity in CD1 mouse assessed as change in testosterone levels at 2 to 10 mg/kg, po for 7 days by enzyme immunoassay relative to control; type: organism-based; design: dose 2-10 mg/kg, route oral; conditions: in vivo, 168 h
# How it was run: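 Male CD1 mice treated orally at two regimens (2 or 10 mg/kg daily, 7 days); sera collected for testosterone determination, values plotted for individual mice.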
# Mus musculus [20] = assay: Toxicity in CD1 mouse assessed as change in body weight at 2 to 10 mg/kg, po; type: organism-based; design: dose 2-10 mg/kg, route oral; conditions: in vivo
# How it was run: (§4)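 Male CD1 mice gavaged daily with 2 or 10 mg/kg for 7 days, vehicle controls; body weight followed throughout; testes weighed one month post-treatment; mean ± SD of five mice per regimen, paired Student's t-test against age-matched controls.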
# Mus musculus [21] = assay: Inhibition of spermatogenesis in CD1 mouse assessed as change in motility of epididymal sperm at 10 mg/kg, po for 7 days measured after 1 month by bright-field microscopic analysis; type: functional, organism-based; design: dose 10 mg/kg
# Mus musculus [22] = assay: Inhibition of spermatogenesis in CD1 mouse assessed as change in morphology of caudal epididymides at 10 mg/kg, po for 7 days measured after 1 month by bright-field microscopic analysis; type: functional, organism-based; design: dose 10 mg/kg
# How it was run: (§5)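 Male CD1 mice dosed by oral gavage at 2 or 10 mg/kg daily for 7 days, controls vehicle only; testes and epididymides collected one month post-treatment for histological staging of tubules (spermatid alignment at stage VIII, sperm release at stage IX).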
# Mus musculus [23] = assay: Inhibition of spermatogenesis in CD1 mouse assessed as asynchronization of spermatogenic cell association at 10 mg/kg, po for 7 days measured after 1 month by bright-field microscopic analysis; type: functional, organism-based; design: dose 10 mg/kg; how it was run: as §5
# Mus musculus [24] = assay: Inhibition of spermatogenesis in CD1 mouse assessed as presence of vacuolar-like spaces at 10 mg/kg, po for 7 days measured after 1 month by bright-field microscopic analysis; type: functional, organism-based; design: dose 10 mg/kg; how it was run: as §5
# Mus musculus [25] = assay: Toxicity in CD1 mouse assessed as change in testicular weight at 2 to 10 mg/kg, po for 7 days relative to control; type: organism-based; design: dose 2-10 mg/kg, route oral; conditions: in vivo, 168 h; how it was run: as §4
# Mus musculus [26] = assay: Inhibition of spermatogenesis in CD1 mouse assessed as change in sperm release at stage 9 into lumen in testes at 2 to 10 mg/kg, po for 7 days measured after 1 month by bright-field microscopic analysis relative to control; type: functional, organism-based; how it was run: as §5
# Mus musculus [27] = assay: Inhibition of spermatogenesis in CD1 mouse assessed as change in alignment of step 16 spermatids at lumen in stage 8 tubules in testes at 2 to 10 mg/kg, po for 7 days measured after 1 month by bright-field microscopic analysis relative to control; type: functional, organism-based; how it was run: as §5
# [28] = target: T1, Retinoic acid receptor alpha (Homo sapiens) (UniProt P10276); assay: Antagonist activity at human RARalpha expressed in human HeLa cells assessed as inhibition of ATRA-induced RARE-chloramphenicol acetyltransferase reporter gene expression after 24 hrs by transactivation competition assay; type: cell-based
# T1 sequence (whole entry): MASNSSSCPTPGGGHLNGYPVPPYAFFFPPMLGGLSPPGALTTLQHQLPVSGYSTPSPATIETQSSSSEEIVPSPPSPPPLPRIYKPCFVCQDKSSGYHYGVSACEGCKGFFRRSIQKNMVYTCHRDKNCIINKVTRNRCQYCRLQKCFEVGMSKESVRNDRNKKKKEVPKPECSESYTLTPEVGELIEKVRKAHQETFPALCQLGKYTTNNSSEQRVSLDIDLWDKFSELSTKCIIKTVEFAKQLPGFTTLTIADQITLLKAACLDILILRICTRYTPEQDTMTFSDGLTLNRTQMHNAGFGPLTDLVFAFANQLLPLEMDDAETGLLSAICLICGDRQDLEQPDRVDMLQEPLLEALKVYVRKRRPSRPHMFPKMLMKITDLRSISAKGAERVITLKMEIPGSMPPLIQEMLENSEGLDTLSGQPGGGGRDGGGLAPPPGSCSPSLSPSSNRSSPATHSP
# How it was run: (§6)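 HeLa cells cotransfected with RAR constructs and a constant beta-galactosidase plasmid as internal control, given 10–7 M ATRA (submaximal) plus increasing concentrations of compound; CAT reporter expression measured after 24 h. RARα, RARβ and RARγ tested. Vehicle control was dilution medium without retinoid; ATRA served as positive control.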
# [29] = target: T1, Retinoic acid receptor alpha (Homo sapiens); assay: Antagonist activity at human RARalpha expressed in human HeLa cells assessed as inhibition of ATRA-induced RARE transactivation after 24 hrs by chloramphenicol acetyltransferase reporter gene assay; type: cell-based; how it was run: as §6
# Mus musculus [30] = assay: Defect in spermatogenesis in CD1 mouse testicular tubules at 10 mg/kg, ip after 7 days; type: functional, organism-based; design: dose 10 mg/kg
# How it was run: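 Male mice dosed intraperitoneally at 10 mg/kg daily for 7 days (n = 4); testicular tubules examined histologically one day post-treatment for retained spermatids, with defects quantified.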
# Mus musculus [31] = assay: Effect on spermatogenesis in CD1 mouse at 10 mg/kg, iv for 7 days measured after 4 weeks; type: functional, organism-based; design: dose 10 mg/kg
# How it was run: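 Male mice dosed intravenously at 10 mg/kg; testes examined histologically 4 weeks post-treatment for spermatogenesis.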
# Mus musculus [32] = assay: Effect on spermatogenesis in CD1 mouse assessed as sperm release into testicular lumen at 2 to 10 mg/kg, po for 7 days; type: functional, organism-based; how it was run: as §5
# Mus musculus [33] = assay: Effect on spermatogenesis in CD1 mouse assessed as disruptive effect on spermatid alignment at 2 to 10 mg/kg, po for 7 days; type: functional, organism-based; how it was run: as §5
"remaining at 1 h, 1 µM [7]",recovery at 10 µM [11],Drug recovery (Plasma [13]),permeability (Caco-2 [14]),PPB (Plasma [15]),logD [16],solubility [17],Stability [18],Compound,Activity (Mus musculus [19]),Activity (Mus musculus [20]),inhibition (Mus musculus [21]),inhibition (Mus musculus [22]),inhibition (Mus musculus [23]),inhibition (Mus musculus [24]),Activity (Mus musculus [25]),inhibition (Mus musculus [26]),inhibition (Mus musculus [27]),other results
49%,20%,99.8%,8.3 ×10⁻⁶ cm/s,99.2%,3.84,136 µM,Stable,Cc1ccc(C2=CCC(C)(C)c3ccc(C(=O)Nc4ccc(C(=O)O)cc4)cc32)cc1,Non-toxic,Non-toxic,inactive,inactive,inactive,inactive,Non-toxic,inactive,inactive,"Drug uptake [1]: Not Active; Drug uptake [2]: Active; Activity (Mus musculus [3]): Active; permeability (Caco-2 [4]): 0.7 ×10⁻⁶ cm/s; Activity (Mus musculus [5]): Active; recovery at 10 µM [6]: 46%; remaining at 1 h, 1 µM [8]: 86%; Fu (Plasma [9]): 0.8%; Activity (Mus musculus [10]): Active; Activity (Mus musculus [12]): Active; Activity [28]: Active; Activity [29]: Active; Activity (Mus musculus [30]): Active; Activity (Mus musculus [31]): inactive"
,,,,,,,,CC1(C)CC=C(c2cnc3ccccc3c2)c2cc(C(=O)Nc3ccc(C(=O)O)cc3)ccc21,Non-toxic,Non-toxic,inactive,inactive,inactive,inactive,Non-toxic,inactive,inactive,
79%,14%,93.3%,< 0.7 ×10⁻⁶ cm/s,95.3%,3.25,3.1 µM,Stable,CC1(C)CC=C(c2ccccc2)c2cc(/C=C/c3ccc(C(=O)O)cc3)ccc21,,,,,,,,,,Activity (Mus musculus [32]): Active; Activity (Mus musculus [33]): Active
